Measured values taken from ChEMBL document CHEMBL1932986, “Synthesis and in vitro antimycobacterial activity of compounds derived from (R)- and (S)-2-amino-1-butanol - The crucial role of the configuration” (Eur J Med Chem, 2012).
≈ marks a conversion by molar mass, not a printed value. Calls of active or inactive are those of the source. No cut-off for these calls is given here.

Experiments:
Bacillus mycoides = test: Antibacterial activity against Bacillus mycoides DSMZ 274 at 50 mg/ml after 24 hrs by agar diffusion test; format: functional; details: for zone of inhibition at 50000 µg/mL: DSMZ 274, 24 h, read-out: DIZ
In short: (§1)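 Agar diffusion: wells in agar filled with […] DMSO solution of compound at various concentrations; diameter of clear zone around application point measured. Bacteria grown 24 h at 37 °C on nutrient agar. Compounds first screened at 50 mg/ml; those active then tested at lower concentrations. Bracketed value = lowest concentration (mg/ml) giving zone >11 mm, reported only if activity retained at ≤1.25 mg/ml.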

[1] = Selectivity index, ratio of IC50 for human HEK293T cells to MIC for Mycobacterium tuberculosis H37Rv; format: functional, HEK-293T
Acinetobacter johnsonii = test: Antibacterial activity against Acinetobacter johnsonii ATCC 17909 at 50 mg/ml after 24 hrs by agar diffusion test; format: functional; in short: as §1
Bacillus cereus = test: Antibacterial activity against Bacillus cereus ATCC 11778 at 50 mg/ml after 24 hrs by agar diffusion test; format: functional; details: for zone of inhibition at 50000 µg/mL: ATCC 11778, 24 h, read-out: DIZ; in short: as §1
[2] = tested on: Mycobacterium tuberculosis; test: Antimycobacterial activity against Mycobacterium tuberculosis H37Rv after 45 days; format: functional
In short: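 Canetti proportion method. Compound in DMSO is added to Löwenstein–Jensen egg medium before coagulation (30 min, 85 °C), tested at three levels plus a lower one where needed. Tubes are inoculated with H37Rv at 10⁵ cells/ml and incubated 45 days at 37 °C. Colony counts versus drug-free control give percentage inhibition.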

Staphylococcus aureus = test: Antibacterial activity against Staphylococcus aureus NRRL B 313 at 50 mg/ml after 24 hrs by agar diffusion test; format: functional; details: for zone of inhibition at 50000 µg/mL: NRRL B 313, 24 h, read-out: DIZ
In short: (§2)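 Agar diffusion: bacteria grown 24 h at 37 °C on nutrient agar. Wells in the agar are filled with […] of compound solution in DMSO at various concentrations. The diameter of the clear zone around the application point is measured. Bracketed values give the lowest concentration (mg/ml) that produces a zone >11 mm. A first screen is run at 50 mg/ml.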

Bacillus subtilis = test: Antibacterial activity against Bacillus subtilis ATCC 6633 at 50 mg/ml after 24 hrs by agar diffusion test; format: functional; details: for zone of inhibition at 50000 µg/mL: ATCC 6633, 24 h, read-out: DIZ; in short: as §1
Penicillium chrysogenum = test: Antifungal activity against Penicillium chrysogenum CECT 2802 at 50 mg/ml after 72 hrs by agar diffusion test; format: functional; details: for zone of inhibition at 50000 µg/mL: CECT 2802, 72 h, read-out: DIZ
In short: (§3)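 Agar diffusion: yeasts grown on yeast peptone dextrose agar and fungi on potato dextrose agar. Wells are filled with […] of compound solution in DMSO at various concentrations, and the clear-zone diameter is measured. Bracketed values give the lowest concentration (mg/ml) that produces a zone >11 mm. A first screen is run at 50 mg/ml.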

Micrococcus luteus [3] = test: Antibacterial activity against Sarcina lutea ATCC 9341 at 50 mg/ml after 24 hrs by agar diffusion test; format: functional; in short: as §2
HEK-293T = test: Cytotoxicity against human HEK293T cells after 72 hrs by MTT assay; format: cell-based
In short: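 293T cells in RPMI-1640 with 10% heat-inactivated FCS and 2 mM L-glutamine, 37 °C, 5% CO2. Cells seeded at 3.5 × 10⁵ cells/ml, grown 24 h, then exposed 72 h to DMSO-diluted compounds (final solvent ≤0.5%), ≥8 wells per concentration. MTT added 4 h, formazan dissolved in 5% HCOOH/2-propanol, absorbance read at 580 nm. IC50 obtained by sigmoidal nonlinear regression against untreated control.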

Saccharomyces cerevisiae = test: Antifungal activity against Saccharomyces cerevisiae ATCC 9763 at 50 mg/ml after 72 hrs by agar diffusion test; format: functional; in short: as §3
[4] = Solubility of the compound in deionized water; format: physicochemical
Priestia megaterium = test: Antibacterial activity against Bacillus megaterium NRRL 1353895 at 50 mg/ml after 24 hrs by agar diffusion test; format: functional; in short: as §1
Bacillus = test: Antibacterial activity against Bacillus idosus B 241 at 50 mg/ml after 24 hrs by agar diffusion test; format: functional; details: for zone of inhibition at 50000 µg/mL: B 241, 24 h, read-out: DIZ; in short: as §1
[5] = tested on: Mycobacterium tuberculosis; test: Ratio of ethambutol dihydrochloride MIC to compound MIC for Mycobacterium tuberculosis H37Rv; format: functional
Candida tropicalis = test: Antifungal activity against Candida tropicalis ATCC 20336 at 50 mg/ml after 72 hrs by agar diffusion test; format: functional; in short: as §3
Micrococcus luteus [6] = test: Antibacterial activity against Micrococcus luteus ATCC 9631 at 50 mg/ml after 24 hrs by agar diffusion test; format: functional; in short: as §1
Escherichia coli = test: Antibacterial activity against Escherichia coli ATCC 8739 at 50 mg/ml after 24 hrs by agar diffusion test; format: functional; in short: as §1

## CC[C@H](CO)Nc1ccc2c3c(cccc13)C(=O)N([C@H](CC)CO)C2=O
Bacillus mycoides
  diameter of the inhibition zone (DIZ): inactive
[1]
  Selectivity Index: 3.4
Acinetobacter johnsonii
  diameter of the inhibition zone (DIZ): inactive
Bacillus cereus
  diameter of the inhibition zone (DIZ): inactive
[2]
  MIC: 14 µM (≈ 5 µg/mL)
Staphylococcus aureus
  diameter of the inhibition zone (DIZ): inactive
Bacillus subtilis
  diameter of the inhibition zone (DIZ): inactive
Penicillium chrysogenum
  diameter of the inhibition zone (DIZ): inactive
Micrococcus luteus [3]
  diameter of the inhibition zone (DIZ): inactive
HEK-293T
  IC50: 47 µM
Saccharomyces cerevisiae
  diameter of the inhibition zone (DIZ): inactive
[4]
  solubility: < 1 mg/mL
Priestia megaterium
  diameter of the inhibition zone (DIZ): inactive
Bacillus
  diameter of the inhibition zone (DIZ): inactive

## CC[C@@H](CO)N1Cc2ccccc2C1=O
[2]
  MIC: > 31.2 µM
[5]
  Ratio: 2

## CC[C@@H](CO)NCCN[C@@H](CC)CO.Cl.Cl [ETHAMBUTOL HYDROCHLORIDE]
[2]
  MIC: 7.22 µM
[4]
  solubility: 100 mg/mL

## CC[C@H](CO)Nc1ncccn1
Bacillus mycoides
  diameter of the inhibition zone (DIZ): inactive
Acinetobacter johnsonii
  diameter of the inhibition zone (DIZ): inactive
Candida tropicalis
  diameter of the inhibition zone (DIZ): inactive
Bacillus cereus
  zone of inhibition at 50000 µg/mL: 12 mm
[2]
  MIC: > 29.9 µM
Micrococcus luteus [6]
  diameter of the inhibition zone (DIZ): inactive
Staphylococcus aureus
  diameter of the inhibition zone (DIZ): inactive
Bacillus subtilis
  diameter of the inhibition zone (DIZ): inactive
Penicillium chrysogenum
  diameter of the inhibition zone (DIZ): inactive
Escherichia coli
  diameter of the inhibition zone (DIZ): inactive
Micrococcus luteus [3]
  diameter of the inhibition zone (DIZ): inactive
Saccharomyces cerevisiae
  diameter of the inhibition zone (DIZ): inactive
Priestia megaterium
  diameter of the inhibition zone (DIZ): inactive
Bacillus
  diameter of the inhibition zone (DIZ): inactive

## CC[C@H](CO)NCc1ccncc1
Bacillus mycoides
  diameter of the inhibition zone (DIZ): inactive
Acinetobacter johnsonii
  diameter of the inhibition zone (DIZ): inactive
Candida tropicalis
  diameter of the inhibition zone (DIZ): inactive
Bacillus cereus
  diameter of the inhibition zone (DIZ): inactive
[2]
  MIC: 27.7 µM (≈ 5 µg/mL)
Micrococcus luteus [6]
  diameter of the inhibition zone (DIZ): inactive
Staphylococcus aureus
  diameter of the inhibition zone (DIZ): inactive
Bacillus subtilis
  diameter of the inhibition zone (DIZ): inactive
Penicillium chrysogenum
  diameter of the inhibition zone (DIZ): inactive
Escherichia coli
  diameter of the inhibition zone (DIZ): inactive
Micrococcus luteus [3]
  diameter of the inhibition zone (DIZ): inactive
Saccharomyces cerevisiae
  diameter of the inhibition zone (DIZ): inactive
Priestia megaterium
  diameter of the inhibition zone (DIZ): inactive
Bacillus
  diameter of the inhibition zone (DIZ): inactive

## CC(C)=CCC/C(C)=C/CNCCNC1C2CC3CC(C2)CC1C3 (stereo unspecified) [SQ109]
[5]
  Ratio: 35

## CC[C@H](CO)NCc1ccccc1O
Bacillus mycoides
  zone of inhibition at 50000 µg/mL: 14 mm
Acinetobacter johnsonii; ATCC 17909, 24 h, read-out: DIZ
  zone of inhibition at 50000 µg/mL: 13 mm
Candida tropicalis
  diameter of the inhibition zone (DIZ): inactive
Bacillus cereus
  zone of inhibition at 50000 µg/mL: 14 mm
[2]
  MIC: 25.6 µM (≈ 5 µg/mL)
Micrococcus luteus [6]; ATCC 9631, 24 h, read-out: DIZ
  zone of inhibition at 50000 µg/mL: 11 mm
Staphylococcus aureus
  zone of inhibition at 50000 µg/mL: 12 mm
Bacillus subtilis
  zone of inhibition at 50000 µg/mL: 17 mm
Penicillium chrysogenum
  zone of inhibition at 50000 µg/mL: 12 mm
Escherichia coli
  diameter of the inhibition zone (DIZ): inactive
Micrococcus luteus [3]; ATCC 9341, 24 h, read-out: DIZ
  zone of inhibition at 50000 µg/mL: 12 mm
Saccharomyces cerevisiae
  diameter of the inhibition zone (DIZ): inactive
Priestia megaterium; NRRL 1353895, 24 h, read-out: DIZ
  zone of inhibition at 50000 µg/mL: 12 mm
Bacillus
  zone of inhibition at 50000 µg/mL: 11 mm

## CC[C@@H](CO)NC(=O)/C=C/c1ccccc1
[2]
  MIC: > 22.8 µM
[5]
  Ratio: 2

## CC[C@H](CO)N1Cc2ccccc2C1
Bacillus mycoides
  zone of inhibition at 50000 µg/mL: 23 mm
[1]
  Selectivity Index: 11.7
Candida tropicalis; ATCC 20336, 72 h, read-out: DIZ
  zone of inhibition at 50000 µg/mL: 21 mm
Bacillus cereus
  zone of inhibition at 50000 µg/mL: 25 mm
[2]
  MIC: 10.5 µM (≈ 2 µg/mL)
Staphylococcus aureus
  zone of inhibition at 50000 µg/mL: 25 mm
Bacillus subtilis
  zone of inhibition at 50000 µg/mL: 11 mm
Penicillium chrysogenum
  zone of inhibition at 50000 µg/mL: 10 mm
Escherichia coli; ATCC 8739, 24 h, read-out: DIZ
  zone of inhibition at 50000 µg/mL: 25 mm
HEK-293T
  IC50: 122 µM
Saccharomyces cerevisiae; ATCC 9763, 72 h, read-out: DIZ
  zone of inhibition at 50000 µg/mL: 16 mm
[4]
  solubility: < 1 mg/mL
Bacillus
  zone of inhibition at 50000 µg/mL: 20 mm
